# Compound activity (PubChem BioAssay)
# LEDGF integ inh: blocks HIV-1 LEDGF/p75-dependent DNA integration | TR-FRET IN-LEDGF/p75 DNA integration, Eu/Cy5 | inhibition, % at 3.7 µM | actives 0.64% (n = 370,000);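 active means inhibition above the screen-wide mean plus 3 SD, cut at about 13% in these data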;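 further: signal is the Cy5 over europium emission ratio at 671 and 618 nm; 0% = plate median of compound wells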
# ABHD5-PLIN5 inh: inhibitors of human ABHD5-perilipin-5 interaction; Q00G26+Q8WTS1; Split G. princeps luciferase complementation, luminescence, 4 h; inhibition, % at 4 µM; actives 0.78% (n = 360,000); AID 602281;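 active means inhibition above the mean inhibition across every tested compound plus 3 SD, cut at about 22% in these data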;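 further: 0% = DMSO only wells and the 100% control is not disclosed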
# MBD2 inh: inhibitors of human MBD2 binding to methylated oligonucleotide; actives 0.31% (n = 370,000); TR-FRET; inhibition, % at 4.4 µM; Q9UBB5; AID 686964; in the data active means inhibition above about 13%
# RBBP9 inh: blocks human serine hydrolase RBBP9; inhibition, % at 7.94 µM; O75884; recombinant RBBP9, FP-Rh probe fluorescence polarization; AID 1515; actives 0.2% (n = 220,000);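 active means inhibition above the campaign mean of all tested compounds plus 3 SD, cut at about 14% in these data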;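 further: plate controls were DMSO wells with RBBP9 for no effect and wells lacking RBBP9 protein for full effect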
#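 Controls: DMSO-treated enzyme wells and wells lacking RBBP9 | Material: RBBP9 protein | Technique: Fluorescence polarization | Replication: Single well per compound, no replicates | Buffer or medium: Tris-NaCl-Pluronic buffer, pH 8.0 | Timing: 30 min compound preincubation, 45 min probe labeling, 25 °C | Read-out basis: Percent inhibition from mP, scaled between DMSO and no-protein wells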
# UHRF1 binding: blocks human UHRF1 binding to methylated DNA | actives 0.75% (n = 370,000) | inhibition, % at 4.4 µM | UHRF1 binding to methylated oligo, TR-FRET; in the data active means inhibition above about 21%;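 further: UHRF1 SRA domain binding a hemimethylated CpG hairpin DNA probe; 0% = median of test compound wells and 100% = reference inhibitor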
# Target sequence (Q96T88 whole entry, looked up, the tested form may be a part): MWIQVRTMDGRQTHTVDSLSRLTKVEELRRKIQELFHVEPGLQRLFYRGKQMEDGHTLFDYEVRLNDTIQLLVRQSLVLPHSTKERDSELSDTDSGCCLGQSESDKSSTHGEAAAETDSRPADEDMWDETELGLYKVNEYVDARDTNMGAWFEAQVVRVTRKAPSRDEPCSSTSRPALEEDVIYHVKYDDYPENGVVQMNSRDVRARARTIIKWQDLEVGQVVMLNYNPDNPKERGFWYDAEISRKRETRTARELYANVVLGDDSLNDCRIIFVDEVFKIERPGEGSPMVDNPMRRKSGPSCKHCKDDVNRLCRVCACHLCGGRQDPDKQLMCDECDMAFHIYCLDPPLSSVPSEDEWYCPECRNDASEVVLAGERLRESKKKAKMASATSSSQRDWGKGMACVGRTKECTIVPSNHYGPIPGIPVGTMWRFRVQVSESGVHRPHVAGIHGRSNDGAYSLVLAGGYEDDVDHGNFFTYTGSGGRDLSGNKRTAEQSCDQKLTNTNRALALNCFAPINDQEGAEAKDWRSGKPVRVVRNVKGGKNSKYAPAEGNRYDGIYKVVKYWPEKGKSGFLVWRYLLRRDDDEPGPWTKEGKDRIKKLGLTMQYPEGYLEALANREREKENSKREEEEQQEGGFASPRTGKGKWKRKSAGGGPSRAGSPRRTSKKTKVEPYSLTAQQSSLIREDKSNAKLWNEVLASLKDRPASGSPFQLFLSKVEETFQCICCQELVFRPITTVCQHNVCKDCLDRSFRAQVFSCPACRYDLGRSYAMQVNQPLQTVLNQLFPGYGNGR
# PRMT1 inh: PRMT1 (human) inhibition, primary screen; recombinant PRMT1, activity-based probe fluorescence polarization; inhibition, % at 2.79 µM; actives 1.3% (n = 370,000);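 active means inhibition above about 21% made by adding two undisclosed values, limit read from the data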
# ABHD5 PLIN5 conf: confirmation of human ABHD5-PLIN5 interaction inhibitors; biochemical ABHD5-PLIN5 interaction, luminescence; inhibition, % at 4 µM; shares compounds with ABHD5-PLIN5 inh; actives 67% (n = 2,200); AID 651612; in the data active means inhibition above about 23%;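 further: 0% = DMSO vehicle wells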
# HNF4 counter: counter-screen for ABHD5-PLIN5 inhibitors: HNF4 split-luciferase | shares compounds with ABHD5-PLIN5 inh | inhibition, % at 4 µM | HNF4 dimerization, luminescence, biochemical | actives 77% (n = 2,200);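 active means mean inhibition across replicate wells exceeding the computed hit threshold, cut at about 13% in these data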;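 further: light from luciferase halves that rejoin when HNF4 fusion proteins dimerize; 0% = DMSO only wells and the 100% control is not given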
# * = called active by the depositor; x = no result given. This is a sample that favours compounds with a hit; in the whole collection about 3.1% have one here.
SMILES,LEDGF integ inh,ABHD5-PLIN5 inh,MBD2 inh,RBBP9 inh,UHRF1 binding,PRMT1 inh,ABHD5 PLIN5 conf,HNF4 counter
Cc1cc2c(c(=O)n1CCCn1ccnc1)C(c1ccco1)C(C#N)=C(N)O2 (configuration not stated),-2,13,3,-5,1,0,x,x
CCOC(=O)CNC(=O)CSc1nnc(-c2ccccc2)n1CC,0,x,1,x,0,-2,x,x
COc1ccc(C(=O)/C=C/c2ccccc2)c(OC)c1,3,26*,-4,-9,-1,-8,42*,28*
CCN(CC)CCNC(=O)c1ccc(NC(=O)c2cn(-c3ccccc3)nc2-c2cccs2)cc1,-4,35*,-3,-20,0,-3,18,-5
CC[C@@H](C)[C@@H]1CN([C@@H](C)CN2CCC[C@H]2CN2C(N)=NC[C@@H]2Cc2ccccc2)C(=N)N1CCCC1CCCC1,0,29*,-2,x,0,2,11,-1
CC1=C(C(=O)O)N2C(=O)C(NC(=O)c3nn(C)cc3Cl)C2SC1 (configuration not stated),1,-10,2,-3,-1,6,x,x
Cc1cccc(N2C(=O)CC(Sc3nc(C)cc(C)n3)C2=O)c1 (configuration not stated),2,0,3,-7,0,2,x,x
CCOc1ccc(C(=O)CCC(=O)N(CC)CC(=O)NCc2cccs2)cc1,-4,-6,1,x,-1,13,x,x
O=C1N2Cc3ccccc3C2CS(=O)(=O)N1Cc1ccccc1 (configuration not stated),0,x,-1,x,-1,-1,x,x
Cc1cccc(-n2cnc3c(c2=O)c2nc4ccccc4nc2n3Cc2ccco2)c1,-1,30*,-4,x,0,21*,47*,70*
O=c1c(-c2ccco2)nc2ccccc2n1C(c1ccccc1)c1nc2ccccc2[nH]1 (configuration not stated),3,36*,-6,x,-7,10,28*,16*
CC(=Nc1ccccc1)C1=C(O)COC1=O,-2,5,-3,2,1,1,x,x
Cc1ccccc1NC(=O)c1nc(S(C)(=O)=O)ncc1Cl,4,38*,-2,x,-2,6,59*,85*
COc1ccc(S(=O)(=O)N2CCOCC2)cc1NC(=O)c1cccc(-n2cccc2)c1,8,4,-2,x,7,0,x,x
COc1ccc(-n2c(COc3ccccc3)nnc2SCC(=O)Nc2ccc(OCc3ccccc3)cc2)cc1,0,x,8,x,3,7,x,x
CC(C)NC(=O)C1CCN(c2cncnc2)CC1,0,x,3,x,1,-5,x,x
COc1cc2cc3c(N)c(C(=O)NCc4ccco4)sc3nc2cc1OC,x,9,x,-9,x,x,x,x
COc1ccc2c(c1)CN1C(=O)N(Cc3ccc(F)cc3)S(=O)(=O)CC21 (configuration not stated),0,x,-1,x,-1,-4,x,x
O=C(Cn1cc(COc2c(F)c(F)cc(F)c2F)nn1)c1ccc(O)cc1,7,31*,11,x,20,8,45*,35*
COCOc1cc(O)c(C(=O)/C=C/c2ccccc2)c(OCOC)c1,6,41*,0,x,-1,-5,69*,63*
C[C@@H]1C=CCCO[C@]12C(=O)N(CC1CC1)c1ccccc12,2,x,-1,x,-1,1,x,x
CC(NCc1ccco1)C(=O)N1CCN(c2ccc(F)cc2)CC1 (configuration not stated),1,x,1,x,2,-3,x,x
O=C(NC1CCCCN(Cc2ccc(Cl)cc2)C1=O)c1cccs1 (configuration not stated),-2,x,3,x,2,4,x,x
O=C1/C(=C/c2c[nH]c3ccccc23)CCC/C1=C\c1c[nH]c2ccccc12,3,30*,-4,4,-6,7,29*,58*
COc1ccc(OC)c(CN2C(=O)CSCCC2(C)c2nnnn2C2CCCC2)c1 (configuration not stated),2,x,-7,x,-3,-3,x,x
SMILES,LEDGF integ inh,ABHD5-PLIN5 inh,MBD2 inh,RBBP9 inh,UHRF1 binding,PRMT1 inh,ABHD5 PLIN5 conf,HNF4 counter
COc1cccc(C2=NC(C)(C)NC(c3ccccc3O)C2)c1 (configuration not stated),-5,57*,3,-8,0,0,73*,72*
NS(=O)(=O)c1ccc(-c2ccc(C=O)o2)cc1,-1,-5,-6,-2,-2,0,x,x
COc1ccc(C(C(=O)NC2CCCCC2)n2c(=O)c(-c3ccco3)nc3ccccc32)cc1 (configuration not stated),3,66*,-1,x,-4,13,85*,30*
O=C1CC(N2CCCC2)=NC(=O)N1c1ccc(Br)cc1,-4,x,0,x,1,2,x,x
O=C(NCc1ccco1)c1nn2c(C(F)(F)F)cc(-c3cccs3)nc2c1Br,1,26*,-3,1,-4,13,34*,62*
CN(C)c1ccc(/C=C/c2ccc3ccccc3[n+]2C)cc1,-11,29*,-8,-39,-20,1,23*,30*
O=C(COC(=O)CCC(=O)c1ccc(Cl)cc1)NCc1ccco1,3,25*,5,-7,4,9,11,7
Nc1nsc2ccccc12,-4,45*,0,-12,-1,2,57*,64*
O=c1[nH]c(C2CCN(S(=O)(=O)c3ccc(F)cc3)CC2)nc2c1nnn2Cc1ccc2c(c1)OCCO2,-1,29*,5,x,-2,10,35*,8
CN(C)CCn1cnc2c(c1=N)C(c1ccccc1)c1ccc3ccccc3c1O2 (configuration not stated),0,26*,-1,x,0,2,14,0
CCOC(=O)c1cnc2c(C)cccc2c1NCc1ccco1,-1,24*,3,-5,0,-1,4,8
Cc1[nH]c2ccccc2c1CC(=O)Nc1ccc(Nc2cccnc2)c(-c2ccc(Oc3ccccc3)cc2)c1,2,x,-3,x,-1,-2,x,x
Cc1ccccc1S(=O)Cc1ccc(C(=O)N2CCN(C(=O)c3ccco3)CC2)o1 (configuration not stated),-1,75*,1,x,1,-2,-2,-3
Cc1ccc(NC(=O)OC2CC3CC2[C@H]2CCCCN2C3)cc1 (some centres not stated),-1,x,-2,x,0,-1,x,x
O=C(O)c1cccc(Nc2ccc3nonc3c2[N+](=O)[O-])c1,-1,-5,2,x,0,13,x,x
Cc1ccc(-c2csc3ncn(-n4c(C)ccc4C)c(=O)c23)o1,-1,27*,-3,-8,-1,24*,6,33*
